The record followed here is ChEMBL document CHEMBL1137414, “3'-Substituted 7-halogenoindirubins, a new class of cell death inducing agents” (J Med Chem, 2006).

Each structure is given as a SMILES string. A value given as a limit tells only on which side of the number the result lay.

For experiment [1], the target named is Cyclin-dependent kinase 5/CDK5 activator 1 (Homo sapiens, UniProt Q00535+Q15078). Nature of the experiment: (§1) Inhibition of mammalian CDK5/p25. The class given is protein-complex assay. In short, it runs like this:
(§2)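 Recombinant CDK5 and p25, each expressed in E. coli as GST fusions and affinity-purified on glutathione agarose, mixed in equal amounts. Phosphate incorporation onto P81 paper read by scintillation counting, blank subtracted. Activity taken as % of uninhibited. IC50 from dose-response curves.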

Experiment [2] relates to SH-SY5Y. Nature of the experiment: Survival of human SH-SY5Y cells at 25 uM by MTS reduction assay. The conditions noted are these: for viability at 25 µM: Homo sapiens, SH-SY5Y, read-out: Survival. The format is functional, cell-based. An outline of the steps: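 Viability was read by MTS reduction and expressed as percent of untreated cells, as the average ± SE of three independent measurements, representative of two independent experiments.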
In general terms: Tetrazolium dyes change colour on reduction, which living cells bring about.

For experiment [3], the system named is SH-SY5Y. In words: Death of human SH-SY5Y cells at 25 uM after 48 hrs by LDH release assay. The class given is functional. In short, it runs like this: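 SH-SY5Y human neuroblastoma cells were grown in DMEM with 2 mM L-glutamine, antibiotics and 10% FCS at 37 °C under 5% CO2. […] Lactate dehydrogenase release was measured 48 h after addition and expressed as percent cell death.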

The subject of experiment [4] is SH-SY5Y. Nature of the experiment: Survival of human SH-SY5Y cells after 24 hrs by MTS reduction assay. The class given is functional, cell-based.
The test system of experiment [5] is SH-SY5Y. In words: Death of human SH-SY5Y cells in presence of 20 uM Q-VD-OPh by MTS reduction assay. The format is functional, cell-based. As to conditions: Homo sapiens, SH-SY5Y.
Experiment [6] relates to SH-SY5Y. Nature of the experiment: Death of human SH-SY5Y cells in absence of 20 uM Q-VD-OPh by MTS reduction assay. The class given is functional, cell-based. The conditions noted are these: Homo sapiens, SH-SY5Y; read-out: IC50.
Experiment [7] deals with SH-SY5Y. In words: Survival of human SH-SY5Y cells after 48 hrs by MTS reduction assay. The class given is functional, cell-based.
Experiment [8] in a line: Inhibition of starfish CDK1/cyclin B in presence of 15 uM ATP. On the set-up: species or system Marthasterias glacialis.
Experiment [9] deals with Cyclin-dependent kinase 5/CDK5 activator 1 (Homo sapiens, UniProt Q00535). The experiment is described as §1. The class given is protein-complex assay. In short, it runs like this:
as §2

Cyclin-dependent kinase 5/CDK5 activator 1 (Homo sapiens, UniProt Q00535), sequence (Q00535 whole entry): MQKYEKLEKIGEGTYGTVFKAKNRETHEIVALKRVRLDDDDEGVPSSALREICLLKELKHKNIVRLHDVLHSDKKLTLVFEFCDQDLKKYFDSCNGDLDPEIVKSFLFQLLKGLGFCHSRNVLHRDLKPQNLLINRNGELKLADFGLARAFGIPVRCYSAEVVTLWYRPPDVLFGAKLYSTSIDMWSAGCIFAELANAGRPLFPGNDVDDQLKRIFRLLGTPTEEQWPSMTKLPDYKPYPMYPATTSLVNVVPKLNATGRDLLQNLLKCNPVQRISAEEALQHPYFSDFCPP
Cyclin-dependent kinase 5/CDK5 activator 1 (Homo sapiens, UniProt Q00535), sequence (Q15078 whole entry, further chain): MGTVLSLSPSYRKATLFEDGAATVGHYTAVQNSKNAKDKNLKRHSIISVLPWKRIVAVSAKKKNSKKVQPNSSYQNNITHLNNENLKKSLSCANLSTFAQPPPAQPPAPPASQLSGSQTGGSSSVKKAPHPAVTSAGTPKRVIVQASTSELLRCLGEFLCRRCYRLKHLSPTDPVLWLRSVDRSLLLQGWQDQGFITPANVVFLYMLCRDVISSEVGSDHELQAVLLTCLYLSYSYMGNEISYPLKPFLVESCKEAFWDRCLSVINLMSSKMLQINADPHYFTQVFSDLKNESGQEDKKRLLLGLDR
Cyclin-dependent kinase 5/CDK5 activator 1 (Homo sapiens, UniProt Q00535+Q15078), sequence (Q00535 whole entry, the tested form may be a part): as the sequence (Q00535 whole entry) above
Cyclin-dependent kinase 5/CDK5 activator 1 (Homo sapiens, UniProt Q00535+Q15078), sequence (Q15078 whole entry, the tested form may be a part): as the sequence (Q15078 whole entry, further chain) above

Regarding `CCN(CC)CCO/N=C1/C(c2c(O)n(C)c3c(Br)cccc23)=Nc2ccccc21`, in [1], the IC50 (in general, the midpoint of a concentration-inhibition curve) is greater than 10 µM. The same molecule had a Survival with SH-SY5Y [2] of 83%.

In [1], `CCN(CC)CCO/N=C1/C(c2c(O)[nH]c3c(Br)cccc23)=Nc2ccccc21.Cl` (stereo in doubt; 13ls) registered an IC50 greater than 10 µM. Further, in the experiment on SH-SY5Y [2], the Survival turned out to be 72%.

In the experiment with SH-SY5Y [3], `O=C1Nc2cc(Br)ccc2/C1=C1/Nc2ccccc2/C1=N\O` [6BIO] yielded an Activity of 80%. For the same molecule, in the experiment on SH-SY5Y [2], the viability at 25 µM was 5%.

The molecule `O=Nc1c(-c2c(O)[nH]c3ccccc23)[nH]c2ccccc12` [INDIRUBIN-3-MONOXIME] returned an Activity in the experiment with SH-SY5Y [3] of 33%. In addition, the 50% inhibitory concentration (IC50) with SH-SY5Y [4] (Homo sapiens, SH-SY5Y, 24 h) was greater than 25 µM; with SH-SY5Y [5] it was greater than 25 µM; in the experiment on SH-SY5Y [6] it was 13 µM; with SH-SY5Y [7] (Homo sapiens, SH-SY5Y, 48 h), 12 µM. Besides, the viability at 25 µM with SH-SY5Y [2] was 27%.

Regarding `Oc1[nH]c2c(Br)cccc2c1C1=Nc2ccccc2/C1=N\OCCN1CCOCC1`, the half-inhibitory concentration (IC50) in [1] is greater than 10 µM. Also, the Survival in the experiment on SH-SY5Y [2] was determined as 98%.

Molecule `Cn1c(O)c(C2=Nc3ccccc3/C2=N\OCCN2CCOCC2)c2cccc(Br)c21` came in with an IC50 in experiment [1] greater than 10 µM. In the experiment with SH-SY5Y [2], this molecule yielded a Survival of 98%.

`CCN(CC)CCO/N=C1/C(c2c(O)[nH]c3c(Br)cccc23)=Nc2ccccc21` displayed a half-maximal inhibitory concentration (IC50) in experiment [1] greater than 10 µM. In the experiment with SH-SY5Y [2], this molecule showed a Survival of 49%.

In experiment [1], `Oc1[nH]c2c(Br)cccc2c1C1=Nc2ccccc2/C1=N\OCCn1ccnc1` registered an IC50 greater than 10 µM. This molecule came in with a Survival in the experiment on SH-SY5Y [2] of 59%.

As to `CN(C)CCO/N=C1/C(c2c(O)n(C)c3c(Br)cccc23)=Nc2ccccc21`, the Activity in the experiment with SH-SY5Y [3] turned out to be 33%. Also, the 50% inhibitory concentration (IC50) in experiment [1] is greater than 10 µM; in the experiment on SH-SY5Y [4] (sh-sy5y) it was greater than 25 µM; with SH-SY5Y [5], greater than 25 µM; in the experiment with SH-SY5Y [6], 6.4 µM; in the experiment on SH-SY5Y [7] (sh-sy5y) it was 5.5 µM. The molecule also yielded a Survival in the experiment with SH-SY5Y [2] of 49%.

As for `O=C1Nc2ccc(Br)cc2/C1=C1/Nc2ccccc2/C1=N\O` [INDIRUBIN 2], the half-inhibitory concentration (IC50) in experiment [8] stood at 0.045 µM; in [9], 0.028 µM; in the experiment with SH-SY5Y [4] (Homo sapiens, SH-SY5Y, 24 h) it was 18 µM; in the experiment on SH-SY5Y [5], 23 µM; in the experiment with SH-SY5Y [6], 13 µM; in the experiment with SH-SY5Y [7] (Homo sapiens, SH-SY5Y, 48 h), 12 µM. The Activity in the experiment on SH-SY5Y [3] turned out to be 59%. In addition, the viability at 25 µM in the experiment with SH-SY5Y [2] amounted to 13%.

`O=Nc1c(-c2c(O)[nH]c3c(F)cccc23)[nH]c2ccccc12`: the IC50 was 1.5 µM in [8] and 0.51 µM in [9]. Also, in the experiment on SH-SY5Y [2], the viability at 25 µM turned out to be 46%.

Turning to `Cn1c(O)c(C2=Nc3ccccc3/C2=N\OCCBr)c2cccc(Br)c21`, the IC50 in experiment [8] and in [9] was greater than 10 µM each time. In the experiment with SH-SY5Y [2], the viability at 25 µM was determined as 99%.

For the molecule `CCN(CC)CCO/N=C1/C(c2c(O)n(C)c3c(Br)cccc23)=Nc2ccccc21.Cl`, the concentration for half-maximal inhibition (IC50) in [8] is greater than 10 µM; in [9], greater than 10 µM; in the experiment with SH-SY5Y [5], greater than 25 µM; in the experiment with SH-SY5Y [6] it was 18 µM. For the same molecule, the Activity in the experiment on SH-SY5Y [3] came out at 58%. Besides, the Survival with SH-SY5Y [2] was 15%.

As to `Oc1[nH]c2c(Br)cccc2c1C1=Nc2ccccc2/C1=N\OCCN1CCCC1`, the Activity in the experiment with SH-SY5Y [3] is reported as 14%. The IC50 in [1] was greater than 10 µM; with SH-SY5Y [4] (sh-sy5y) it was 3.6 µM; in the experiment with SH-SY5Y [5], greater than 25 µM; in the experiment on SH-SY5Y [6], 2 µM; with SH-SY5Y [7] (sh-sy5y) it was 2.3 µM. This molecule registered a Survival with SH-SY5Y [2] of 13%.
